Reference: ChEMBL document CHEMBL1134534, “Phenylpiperazinylalkylamino substituted pyridazinones as potent alpha(1) adrenoceptor antagonists” (J Med Chem, 2001)
Calls of active or inactive are those of the source. The rule behind the calls is not given here.

Assays:
[1] = biological target: T1, 5-hydroxytryptamine receptor 1A (Homo sapiens, UniProt P08908); test: Binding affinity towards human cloned 5-hydroxytryptamine 1A receptor using [3H]8-OH-DPAT as radioligand
T1 sequence (P08908 whole entry): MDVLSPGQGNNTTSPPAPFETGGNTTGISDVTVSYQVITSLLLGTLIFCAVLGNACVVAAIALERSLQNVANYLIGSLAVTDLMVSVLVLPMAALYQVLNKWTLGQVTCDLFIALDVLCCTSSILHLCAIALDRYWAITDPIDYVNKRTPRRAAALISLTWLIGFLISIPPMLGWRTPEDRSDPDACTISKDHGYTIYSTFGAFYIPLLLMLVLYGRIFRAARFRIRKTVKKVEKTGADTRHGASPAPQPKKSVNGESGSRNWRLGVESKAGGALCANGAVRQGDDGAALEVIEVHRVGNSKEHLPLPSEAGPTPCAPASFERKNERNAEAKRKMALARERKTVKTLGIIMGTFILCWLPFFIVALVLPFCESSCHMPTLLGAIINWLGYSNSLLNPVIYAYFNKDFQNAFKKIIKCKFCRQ

[2] = biological target: T2, Alpha-1A adrenergic receptor (Homo sapiens, UniProt P35348); test: Binding affinity towards human cloned alpha-1A-adrenoceptor using [3H]prazosin as radioligand
T2 sequence (P35348 whole entry): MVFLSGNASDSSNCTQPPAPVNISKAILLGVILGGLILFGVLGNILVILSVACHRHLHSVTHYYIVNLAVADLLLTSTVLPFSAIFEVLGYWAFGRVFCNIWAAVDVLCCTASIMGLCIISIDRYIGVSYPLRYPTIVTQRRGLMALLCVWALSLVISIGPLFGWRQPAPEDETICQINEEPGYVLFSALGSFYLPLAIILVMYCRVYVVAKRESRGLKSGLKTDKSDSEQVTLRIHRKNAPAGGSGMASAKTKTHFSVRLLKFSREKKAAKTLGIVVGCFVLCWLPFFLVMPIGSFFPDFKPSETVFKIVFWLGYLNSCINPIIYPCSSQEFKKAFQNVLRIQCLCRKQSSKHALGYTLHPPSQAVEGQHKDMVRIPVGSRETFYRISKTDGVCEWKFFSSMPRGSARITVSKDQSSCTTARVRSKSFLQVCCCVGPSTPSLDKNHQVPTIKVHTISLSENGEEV

[3] = biological target: T3, Alpha-1A adrenergic receptor (Homo sapiens) (UniProt P35348); test: Experimental binding affinity for alpha-1A-adrenergic receptor
T3 sequence (whole entry): T2 sequence (P35348 whole entry)
Procedure, shortened: (§1)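 Membranes (30 µg protein) from CHO cells stably transfected with each human α1 subtype. Nonspecific binding defined with 10 µM phentolamine. Filtration. IC50 from curve fit, converted to Ki by Cheng–Prusoff. Triplicates; 2–3 experiments.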

[4] = biological target: T4, Alpha-1B adrenergic receptor (Homo sapiens, UniProt P35368); test: Binding affinity towards human cloned alpha-1B-adrenoceptor using [3H]prazosin as radioligand
T4 sequence (P35368 whole entry): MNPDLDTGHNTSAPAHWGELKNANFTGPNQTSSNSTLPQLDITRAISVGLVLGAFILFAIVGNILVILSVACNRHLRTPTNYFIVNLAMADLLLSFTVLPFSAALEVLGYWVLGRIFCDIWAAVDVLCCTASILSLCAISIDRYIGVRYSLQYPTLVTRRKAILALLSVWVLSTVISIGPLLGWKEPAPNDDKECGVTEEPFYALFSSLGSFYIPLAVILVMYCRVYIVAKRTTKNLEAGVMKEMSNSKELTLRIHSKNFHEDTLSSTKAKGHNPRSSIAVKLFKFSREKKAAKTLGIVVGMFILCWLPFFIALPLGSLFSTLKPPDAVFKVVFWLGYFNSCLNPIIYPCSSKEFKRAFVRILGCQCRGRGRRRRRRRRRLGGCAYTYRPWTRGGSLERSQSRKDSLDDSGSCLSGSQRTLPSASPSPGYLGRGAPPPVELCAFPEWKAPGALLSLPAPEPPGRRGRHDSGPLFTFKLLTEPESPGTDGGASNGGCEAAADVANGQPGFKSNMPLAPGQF

[5] = biological target: T5, Alpha-1B adrenergic receptor (Homo sapiens) (UniProt P35368); test: Experimental binding affinity for alpha-1B-adrenergic receptor; procedure, shortened: as §1
T5 sequence (whole entry): T4 sequence (P35368 whole entry)

[6] = biological target: T6, Alpha-1D adrenergic receptor (Homo sapiens, UniProt P25100); test: Binding affinity towards human cloned alpha-1D-adrenoceptor using [3H]prazosin as radioligand
T6 sequence (P25100 whole entry): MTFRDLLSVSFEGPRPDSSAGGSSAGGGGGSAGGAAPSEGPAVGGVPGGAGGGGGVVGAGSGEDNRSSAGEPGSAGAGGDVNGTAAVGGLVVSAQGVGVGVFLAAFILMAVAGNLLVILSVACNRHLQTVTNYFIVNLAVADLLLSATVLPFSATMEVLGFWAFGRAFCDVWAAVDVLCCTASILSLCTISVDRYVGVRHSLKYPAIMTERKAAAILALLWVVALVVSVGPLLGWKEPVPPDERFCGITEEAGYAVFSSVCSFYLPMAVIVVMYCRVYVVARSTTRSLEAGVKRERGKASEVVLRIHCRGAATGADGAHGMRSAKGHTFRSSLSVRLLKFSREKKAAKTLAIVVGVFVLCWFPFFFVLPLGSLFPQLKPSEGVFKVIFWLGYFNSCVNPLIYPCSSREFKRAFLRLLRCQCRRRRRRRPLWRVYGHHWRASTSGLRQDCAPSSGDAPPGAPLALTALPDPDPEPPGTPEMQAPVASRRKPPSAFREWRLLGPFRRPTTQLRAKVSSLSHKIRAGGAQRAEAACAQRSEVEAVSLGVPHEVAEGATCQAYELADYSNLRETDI

[7] = biological target: T7, Alpha-1D adrenergic receptor (Homo sapiens) (UniProt P25100); test: Experimental binding affinity for alpha-1D-adrenergic receptor; procedure, shortened: as §1
T7 sequence (whole entry): T6 sequence (P25100 whole entry)

[8] = biological target: T8, 5-hydroxytryptamine receptor 1A (Homo sapiens) (UniProt P08908); test: Ability to influence the binding of [35S]GTP-gamma-S, to HeLa cell membranes expressing the human 5-hydroxytryptamine 1A receptor; Not active; assay type: functional
T8 sequence (whole entry): T1 sequence (P08908 whole entry)
Procedure, shortened: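 Membranes from HeLa cells stably expressing human 5-HT1A, in 20 mM HEPES, 3 mM MgSO4, 120 mM NaCl pH 7.4. Preincubated 20 min at 30 °C with 30 µM GDP and compound (100 µM to 0.1 nM), then [35S]GTPγS (150–250 pM) added for a further 30 min at 30 °C. Nonspecific binding defined with 10 µM GTPγS. Filtration, scintillation counting. pEC50 from nonlinear curve fit; 2–3 experiments.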

[9] = biological target: T8, 5-hydroxytryptamine receptor 1A (Homo sapiens); test: Percent of maximum effect on binding of [35S]GTP-gamma-S, to HeLa cell membranes expressing the human 5-hydroxytryptamine 1A receptor; assay type: functional
Procedure, shortened: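 [35S]GTPγS binding on human 5-HT1A-expressing HeLa membranes, with 30 µM GDP, compound 100 µM–0.1 nM, 20 min then 30 min at 30 °C. Stimulation given as percent increase over basal, with the maximal 5-HT response set to 100%. Emax taken from the nonlinear curve fit; 2–3 experiments.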

| SMILES | Ki [1] [nM] | Ki [2] [nM] | pK1a [3] | Ki [4] [nM] | pK1b [5] | Ki [6] [nM] | pK1d [7] | NA [8] | Effect [9] [%] |
| --- | --- | --- | --- | --- | --- | --- | --- | --- | --- |
| COc1ccc(Cl)cc1N1CCN(CCCNc2c(C(C)=O)c(-c3ccccc3)nn(C)c2=O)CC1 | 1000 | 0.44 | 8.64 | 1.44 | 8.85 | 3.92 | 8.41 | – | – |
| COc1ccccc1N1CCN(CCNc2c(C(=O)C(C)C)c(-c3ccccc3)nn(C)c2=O)CC1 | 10.2 | 0.18 | 9.74 | 0.64 | 9.19 | 0.43 | 9.37 | inactive | – |
| COc1ccc(Cl)cc1N1CCN(CCNc2cc(-c3ccccc3)nn(C)c2=O)CC1 | 322 | 1 | 9 | 1.76 | 8.75 | 1.07 | 8.97 | – | – |
| COc1ccccc1N1CCN(CCCNc2c(C(C)=O)c(-c3ccccc3)nn(C)c2=O)CC1 | 134 | 1.51 | 8.82 | 20.3 | 7.69 | 4.32 | 8.37 | – | – |
| CCCN(CCC)C1CCc2cccc(O)c2C1 (stereo unspecified) [8-OH-DPAT] | – | – | – | 5980 | – | – | – | – | 100 |
| COc1ccccc1N1CCN(CCNc2c(C(C)=O)c(-c3ccccc3)nn(C)c2=O)CC1 | 2.47 | 0.63 | 9.46 | 3.29 | 8.48 | 0.13 | 9.89 | inactive | – |
| COc1ccc(Cl)cc1N1CCN(CCCNc2cc(-c3ccccc3)nn(C)c2=O)CC1 | > 1000 | 2 | 8.7 | 2.01 | 8.7 | 2.92 | 8.53 | – | – |
| CC(=O)c1c(-c2ccccc2)nn(C)c(=O)c1NCCN1CCN(c2ccccc2Cl)CC1 | 11.6 | 0.3 | 9.52 | 0.75 | 9.12 | 0.25 | 9.6 | – | – |
| COc1ccc(Cl)cc1N1CCN(CCCNc2c(C(C)=O)c(C)nn(C)c2=O)CC1 | 11.2 | 0.53 | 9.29 | 8.04 | 8.1 | 5.34 | 8.27 | – | – |
| COc1ccccc1N1CCN(CCNc2c(C(C)=O)c(C)nn(C)c2=O)CC1 | 13 | 2.29 | 8.64 | 49.8 | 7.3 | 3.2 | 8.5 | – | – |
| CC(=O)c1c(-c2ccccc2)nn(C)c(=O)c1NCCN1CCN(c2ccccc2F)CC1 | 24.1 | 0.32 | 9.49 | 3.77 | 8.42 | 0.49 | 9.31 | – | – |
| COc1ccccc1N1CCN(CCCNc2cc(-c3ccccc3)nn(C)c2=O)CC1 | 127 | 2.59 | 8.59 | 5.51 | 8.26 | 11.8 | 7.93 | – | – |
| COc1ccccc1N1CCN(CCNc2cc(C)nn(C)c2=O)CC1 | 32.1 | 18.6 | 7.73 | 33.1 | 7.48 | 17.7 | 7.75 | – | – |
| COc1ccccc1N1CCN(c2c(C(C)=O)c(-c3ccccc3)nn(C)c2=O)CC1 | > 1000 | 163 | 6.79 | 259 | 6.59 | > 10000 | 5 | – | – |
| COc1ccc(Cl)cc1N1CCN(CCCCNc2c(C(C)=O)c(C)nn(C)c2=O)CC1 | 1.39 | 2.99 | 8.52 | 49.1 | 7.39 | 5.96 | 8.3 | – | – |
| COc1ccccc1N1CCN(CCNc2cc(-c3ccccc3)nn(C)c2=O)CC1 | 14 | 0.22 | 9.66 | 2.01 | 8.7 | 11.8 | 7.93 | – | – |
| COc1ccc(Cl)cc1N1CCN(CCNc2c(C(C)=O)c(-c3ccccc3)nn(C)c2=O)CC1 | 76.2 | 0.28 | 9.55 | 3.95 | 8.4 | 0.41 | 9.39 | – | – |
